Experimental data as given in the RNAGym collection of RNA variant scans (doi:10.1126/science.aae0568).
This sample holds only a part of the variants without activity.

B1: tRNA (parent)
chain: GUUCCGUUGGCGUAAUGGUAACGCGUCUCCCUCCUAAGGAGAAGACUGCGGGUUCGAGUCCCGUACGGAACG

Variants of: B1
Assay: yeast fitness relative to wild type (ratio to wild type); higher = fitter; tRNA-Arg(CCU), competitive growth, 37 C, YPD
Method in brief: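 Start and end populations of a pooled competition were compared by 100-nucleotide paired-end sequencing of gene amplicons. The Saccharomyces cerevisiae strains carried tRNA-Arg(CCU) gene variants at the native genomic locus, synthesised with a 3% per-site mutation rate at 69 sites, and competed in YPD at 37°C for 24 hours in six parallel replicates. Darwinian fitness relative to wild type was based on the change in genotype frequencies. Genotypes required ≥ 100 starting reads, and estimates < 0.5 were set to 0.5.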

Point of comparison: GUUCCGUUGGCGUAAUGGUAACGCGUCUCCCUCCUAAGGAGAAGAUUGCGGGUUCGAGUCCCGUUCGGAACG, yeast fitness 0.883. Against it:
- GUUCCGUUGGCGUAAUGGUAACGCGUCUCCCUCCUAAGGAGAAGACUGCGGGUUCGAGUCCGGUACGGACCG — lower, 0.679
- GUUCCGUUGGCGUAAUGGUAACGCGUUUCCCUCCUAAGGGGAAGACUGCGGGUUCGAGUCCGGUACGAAACG — lower, ≤ 0.5
- GUUGCGUUGGCGUAAUGGUAACGCGUCUCCCUCCUAAGGAGAAGACUGCGGGUUCGUGUCCCGUACGGAUCG — lower, 0.869
- GUUCCGUUGGCGUAAUGGUAACGCCUCUCCGUCCUAAGGAGAAGACUGCGGGUUCGAGUCCUGUACGGAACG — lower, 0.737
- GUCCCGAUGGCGUAAUGGUAACGCGUAUCCCUCCUAAGGAGAAGACUGCGGGUUCGAGUCCCGUACGGAACG — lower, ≤ 0.5
- GUUCCGUCGGCGUAACGGUAACGCGUCUCCCUCCUAAGGAGAAGACUGCGGGUUCGAGUCCCGUACGGAACG — lower, 0.861
- GUUCCGUUGGUGUAAUGGUAGCGCGUCUCCCUCCUAUGGGAAAGACUGCGGGUUCGAGUCCCGUACGGAACG — lower, ≤ 0.5
- GUUCCGUUGGCGUAAUGGUACCGCGUCUCCCUCCUAAGGAGAGGACUGCGGGUUCGAAUCCCGUACGGAACG — higher, 0.892
- GUUCCGUUGGUGUAAUGGAAACGCGUCUCCCUCCUACGGCGAAGACUGCGGGUUCGAGUCCCAUACGGAACG — lower, ≤ 0.5
- GUGCCGUUGGCGUAAUGGUAGCGCGUCUCCCUCCUAAGGAGAAGACUGCGGGUUCGCGUCCCGUACGGAACG — lower, ≤ 0.5
- GUUCGGUUGGCGCAAUGGUAACGCGUCUCCCUCCUAAGGAGAAGACUGCGGGUUCGAGUCCUGUACGGAACG — lower, 0.602
- GUCCCGUUGGCGUAAUGGUAACGCGUCUCCCUCGUAAGGAGAAGACUGAAGGUUCGAGUCCCGUACGGAACG — lower, ≤ 0.5
- GUUCUGUUGGCGCAAUGGUAACGCGUCUCCCUCCUAAGGAGAAGACUGCGGGUUCGAGUCUCGUACGGAACG — lower, 0.673
- GUUCCGUUGGCGUAAUGGUAACGCGUCUCCCACCUAAGGAGAGGACUGCGGGUUCGAGUCUCGUACGGAACG — lower, ≤ 0.5
- GUAUCGAUGGCGUAAUGGUAACGUGUCUCCCUCCUAAGGAGAAGACUGCGGGUUCGAGUCCCGUACGGAUCG — lower, ≤ 0.5
- GUUCCGUUGGCGUAAUGGUAACGGGUUUCCCUUCUAAGGAGAAGACUGCGGCUUCGAGUCCCGUGCGGAACG — lower, ≤ 0.5
- GUUCCGUUGGCGUAAUGGUAACGCGUCCCCCUCCUAAGGAGAAGUCUCCGGGUUCGAGUCCCGUACGGAACG — lower, 0.638
- GUUCCGUUGGCGUAAUGGUAACGCGUCUGUCUCCUAAGGAGAAGACUGCGGGUUCGAGUCCCGUGCGGAACG — lower, ≤ 0.5
- GUUUCGUAGGCGUAAUGGUGACGAGUCUCCCUCCUAAGGAGAAGACUGCGGGUUCGAGUCCCGUACGGAACG — lower, ≤ 0.5
- GUUCGGUUGGCGUAAUGGUAAAGCGUCUCCCUGCAAAGGAGAAGACUGCGGGUUUGAGUCCCGUACGGAACG — lower, ≤ 0.5
- GUUCCGUUGGCGUAAUGGUAACGCGUCUCCCUCCUAAGGAGACGACUGCGGAUUUGAGUACCGUACGGAACG — lower, ≤ 0.5
- GUUCCGUUGGCGUAAUGGUCACGCGUCUGCCUCCUAAGGAGAAGACUGCGGGUUCGAGUCCCGUUCGGAACG — lower, 0.51
- GUUCCGUUGGCGUAGUGGUAACGCGUCGCCCUCCUAAGGAGAAGACUGCGGGUUCGAGUCCCGUACGGAACG — lower, 0.646
- GUUACGUUGCCGUAAUGGUAACGCGUCUGCCUCCUAAGGAGAAGACUGCGGGUUCGAGUCCCGUGCGGAACG — lower, ≤ 0.5
- GUUCCGUUGGCGUAAUGGUAACGCGUAUCCCGCCUAAGGAGAAGACUGCGAGUUCCAGUCCCGUACGGAACG — lower, ≤ 0.5
- GUUACGUUGGCGUAAUGGUAACGCGUAUCCCUCCUAAAGAGAAGACUGCGGGUUCGAGUCCCGUACGGAACG — lower, 0.513
- GUUCCGUUGGCGUAAUGGUAACGCGUGUCCCUCCUAAGGAGCAGACUGCGGGUUCGAGUCCCCUACGGAACG — lower, ≤ 0.5
- GUUCCGUUGGCGUAAUGGUAACGCGUCUCCCUCCUACGGGGAAGACUGCGGCUUCGAGCCCCGUUCGGAACG — lower, ≤ 0.5
- GUGCGGUUGGCGUAAUGGCAACGCGUCUCCCUCCUAAGGAGAAGACUGCGGGUUCGAGUCCCGUAUGGAACG — lower, 0.57
- GUUCAGUUGGCGUAAUGGUAACGCGUCUUCCUCCUAAGGAGAAGACUGCGGGUUCGAGUCCCGUAUGGAACG — lower, 0.581
- GUUCCGUUGGCGUAGUGGUAACGUGUCUUGCUCCGAAGGAGAUGACUGCGGGUUCGAGUCCCGUACGGAACG — lower, ≤ 0.5
- GUUCCGUUGGAGUAGUGGUAACGCGUCUCCCUCCUAAGGAGAAGACUGCGGGUUCGAGUCCCGUACGGAACG — lower, 0.711
- GUUCUGUUGGCGUAAUGCUAACGCGCCUCUGUCCUAAGGAGAAGACUGCGGGUUCGAGUCCCGUACGGACCG — lower, ≤ 0.5
- GUUCCGUUCGCGUAAUGGUGACGCGUCUCCCUCCCGAGGAGAAGACUGCGGGUUCGAAUCCCGUACAGAACG — lower, ≤ 0.5
- GUUGCGUUGGCGUAAUGGAAACGCGUAUCCCUCCUAAGGAGAAGACUGCGGGUUCGAGUCCCGUACGGAACG — lower, 0.741
- GUUCCGGUGGCGUAAUGGUAUCGCGUCUCCCUCCUAAGGGGAAGACUGCGGGUUCGAGUCCCGUACAGAACG — lower, ≤ 0.5
